# Measured values from PubChem BioAssay.
# Unmarked numbers belong to inactive results. Results filed as inconclusive are left out. The source made the active and inactive calls.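 The calls were made as follows, unless noted: active = cell viability at or below a set limit in both duplicate runs, the limit being the all-compound median minus 4 SD (cut at about 23% in these data, passing the limit was not always enough); inconclusive = no clear call, values can overlap the other calls; inactive = the rest.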
# Legend:
# [1] = S. cerevisiae growth inhibition in permissive medium (OD615), pilot counter-assay for S. cerevisiae lifespan shortening project, permissive growth control (AID 705;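 active = growth inhibition above 25% in both replicates, a cutoff set 3 SD above the mean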); details: OD615, 24 h, at 10 µM, stronger effect = higher value
# Procedure, shortened: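 System: Engineered DeaD yeast | Buffer or medium: SC raffinose/galactose permissive medium | Doses: 10 µM single dose, 0.25% DMSO | Times: 24 h exposure, 30 °C | Measured by: OD615 turbidity read | Read-out: Yeast growth inhibition indicated by reduced 24 h OD615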
# [2] = S. cerevisiae growth inhibition in restrictive medium, OD615, pilot screen, restrictive growth control, yeast lifespan reduction project (AID 706;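 active = growth inhibition above a set limit, 3 SD over mean compound inhibition, in both replicates, cut at about 43% in these data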;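 also: modified DeaD lifespan yeast strain shifted to restrictive glucose medium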); details: OD615, 48 h, at 10 µM, stronger effect = higher value
# Procedure, shortened: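 Assay system: engineered S. cerevisiae DeaD strain; Buffer or medium: CSMM-D glucose medium; Dosing: 10 µM compound, 0.25% DMSO; Times: cell pre-growth 4 h, compound exposure 48 h, 30 °C; Detection: absorbance (optical density) measured at 615 nm.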
# [3] = doxorubicin toxicity protection in MRP-1 cells – H69AR cells, CellTiter-Glo, duplicate, MRP-1 activator project, pilot screen (AID 807;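 active = viability increase at or above a cutoff of the median across tested compounds plus 3 SD, cut at about 8.5% in these data, passing the limit was not always enough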;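 also: compound pretreatment 18-22 h then 72 h combined with doxorubicin; 0% = doxorubicin alone and 100% = vehicle without doxorubicin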); details: H69AR viability with doxorubicin, CellTiter-Glo luminescence; at 10 µM; stronger effect = higher value
# [4] = viability of HCT116 without oncogenic beta-catenin – human colon tumor cells, pilot screen (AID 823); details: HCT116 beta-catenin knockout viability, CellTiter-Glo, 60 h; at 10 µM; stronger effect = lower value;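 also: 0% = wells killed by 20 µM Hyamine and 100% = untreated DMSO cell wells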
# [5] = viability of PTEN-null HCT116 cells – cell-based, HCT116 clonal line, CellTiter-Glo, pilot screen (AID 824;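 active = viability at or below 27.92% in each of two runs, the all-compound median minus 4 SD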;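 also: 0% = 20 µM Hyamine control and 100% = vehicle cell control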); details: HCT116 PTEN-deleted viability, 60 h, at 10 µM, stronger effect = lower value
# [6] = RAM pathway blockade in budding yeast – dse1pr::URA3 reporter, 5-FOA selection, pilot screen (AID 869;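 active = inhibition over a set limit, the all-compound mean plus 3 SD, in both replicate runs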;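 also: 0% = DMSO wells with no growth and 100% = 10 µM 1-NA-PP1 with full growth; RAM network block rescues cells from 5-FOA so hits raise OD615 growth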); details: S. cerevisiae dse1pr::URA3 5-FOA growth, OD615, 2 d; at 10 µM; stronger effect = higher value; strain carries analog-sensitive mutant Cbk1 kinase
# [7] = RAM signaling pathway blockade in yeast – S. cerevisiae, Pdr1DBD-CYC8 efflux-inhibited sensitized strain, primary screen (AID 1298;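 active = RAM network inhibition above 8.4% in each of two replicates, 3 SD over the compound average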;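 also: 0% = DMSO untreated cells without growth and 100% = 10 µM 1-NA-PP1 full growth; higher means more yeast growth rescued from 5-FOA killing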); details: S. cerevisiae cbk1-as DSE1-URA3 strain, 5-FOA growth OD615, 2 d; at 50 µM; stronger effect = higher value
Compound,growth inhibition [1],growth inhibition [2],viability increase [3],viability [4],viability [5],inhibition [6],RAM network inhibition [7]
C=CCn1c(NCc2cc(C)ccc2O)nc2ccccc21,-18.2%,-17.9%,-2.74%,82.8%,70.6%,-0.74%,2.04%
CCOC(=O)c1nn(-c2ccc3c(c2)CCN3C(C)=O)cc1O,-3.56%,-5.95%,-1.4%,101%,92.7%,0.375%,3.05%
CN1CCN(c2cc(=O)n(C3CCCCC3)c(=O)[nH]2)CC1,-17.5%,-8.34%,0.57%,101%,103%,1.9%,1.26%
CCOC(=O)c1ccccc1NC(=O)Cn1cnc2c(nnn2-c2ccc(C)cc2)c1=O,-7.68%,4.12%,-4.32%,97%,88%,2.62%,3.5%
O=C(COC(=O)c1cccs1)Nc1ccccc1,-5.3%,0.975%,-0.14%,96.7%,97.1%,1.56%,0.11%
Cc1nc2scc(-c3cccs3)c2c(=O)o1,-24%,14.4%,-1.96%,95.8%,98.7%,1.73%,3.15%
CCN1CCn2c3c(c4cc(C)ccc42)CCCC31 (stereo unspecified),-4.94%,-6.53%,-2.11%,80.1%,74.9%,0.895%,0.21%
CS/C(=N\S(=O)(=O)c1ccc(N)cc1)NS(=O)(=O)c1cccs1,-0.825%,-11.5%,-0.88%,103%,102%,0.23%,3.11%
CCOC(=O)N1CCN(C(=O)Cn2c(=O)sc3ccccc32)CC1,-1.79%,-7.62%,-0.84%,100%,97.6%,1.68%,5.71%
CCOc1ccc(OCC)c(Nc2cc(C)nc3ncnn23)c1,-1.1%,7.09%,-3.71%,90%,87.7%,0.1%,-0.06%
O=C(CN(Cc1ccccc1)S(=O)(=O)c1ccccc1)NC1CC1,-4.36%,11.6%,-1.25%,102%,96%,-0.45%,0.45%
COC(=O)c1cn(C(C)C(=O)NCc2ccco2)c2ccccc12 (stereo unspecified),-16.9%,-23.6%,-0.53%,102%,102%,1.68%,2.95%
COc1ccc2c(Cl)c(-c3nnc(SCC(N)=O)n3C)sc2c1,-2.31%,11.7%,-2.99%,106%,94%,1.43%,0.69%
CC1CCCN(c2ncnc3c2cnn3-c2ccc(Cl)cc2)C1 (stereo unspecified),-6.17%,-16.3%,0.48%,76%,79.3%,-1.04%,4.37%
CCn1cc(C(=O)Nc2ccc3c(c2)OCCO3)c2cc(OC)c(OC)cc2c1=O,-10%,2.6%,-6.05%,101%,88.6%,0.915%,-1.36%
CC1(C)CC(=O)C=C(NCCN2CCN(C(=O)Nc3ccc(Cl)cc3)CC2)C1,-1.03%,5.34%,1.25%,99.2%,101%,1.35%,4.07%
O=C(NCCc1ccccc1)c1ccc2c(c1)N(Cc1ccccc1)C(=O)CS2=O (stereo unspecified),0.9%,-2.98%,0.8%,96.3%,88.7%,0.2%,3.6%

Compound,growth inhibition [1],growth inhibition [2],viability increase [3],viability [4],viability [5],inhibition [6],RAM network inhibition [7]
CCn1c(SCC(=O)N2CCN(c3ccccc3)CC2)nc2c(c1=O)SC(C)C2 (stereo unspecified),-13.4%,-10.2%,-2.66%,88.5%,78.4%,1.4%,2.11%
CC1CCN(S(=O)(=O)c2ccc3c(c2)oc(=O)n3CC(=O)N2c3ccccc3CC2C)CC1 (stereo unspecified),-4.77%,-7.59%,-4.28%,68.5%,52.9%,2.85%,7.34%
COc1ccccc1OCC(=O)Nc1ccc(S(=O)(=O)N2CCCCCC2)cc1,-10.1%,-4.95%,0.4%,83.1%,82.1%,2.08%,10.1%
O=C(NC1CCCC1)c1ccc(CS(=O)(=O)c2ccc(Br)cc2)o1,-3.78%,-9.12%,-0.83%,102%,93.9%,3.01%,1.03%
CN(C)Cc1cc(C(C)(C)C)c(O)c(C(C)(C)C)c1,-3.78%,-4.33%,-2.61%,97.2%,101%,0.92%,5.72%
CCCc1nnc(SCC(=O)O)n1/N=C/c1ccc2c(c1)OCO2,8.88%,34.1%,-2.31%,102%,101%,0.54%,0.41%
CCCc1ccc2c(N)c(C#N)sc2n1,-9.88%,2.12%,0.61%,111%,104%,0.235%,-0.37%
COC(=O)c1sccc1NC(=O)c1ccc(Br)o1,12.1%,11.3%,-6.77%,78.5%,72.2%,2.2%,7.41%
CCOc1ccc(N(CC(=O)Nc2ccccc2C)S(=O)(=O)c2c(C)noc2C)cc1,10.9%,4.1%,-5.61%,15.9% (active),18.1% (active),2.38%,-0.84%
O=C(Nc1nccs1)C1CCN(S(=O)(=O)c2cccnc2)CC1,-4.93%,3.12%,-0.26%,102%,101%,0.905%,-0.78%
Cn1c(NC(=O)c2ccccc2Br)cc(=O)n(C)c1=O,-9.54%,-19.3%,-3.97%,105%,94.5%,1.15%,0.36%
COCCN1Cc2cccc(C(=O)NCc3ccccn3)c2C1=O,-2.71%,-0.385%,-0.59%,103%,110%,0%,1.61%
O=C(NCCCN1CCOCC1)c1cc(-c2ccc3c(c2)OCO3)nc2ccccc12,-19.7%,-7.51%,-3.78%,92.8%,89.3%,1.26%,7.64%
O=C(NC1CCCCCCC1)c1cnccn1,0.775%,10.4%,-0.43%,103%,93.7%,1.72%,1.71%
CCC(CC)C(=O)N1c2ccc(F)cc2CCC1C (stereo unspecified),-16.6%,-10.7%,-0.23%,95.3%,93.9%,1.31%,1.96%
CCCCN=C(C)C1=C(O)CSC1=O,-1.78%,4.99%,-1.7%,104%,99.7%,2%,3.8%
